In brackets after ≈: the same amount, converted by molar mass.
Key:
[1] = Antioxidant activity assessed as nitric oxide scavenging activity after 2.5 hrs by Griess assay; format: functional
Procedure, shortened: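 Sodium nitroprusside, 10 mM in phosphate saline buffer pH 7.4, added to samples at various concentrations and held 2.5 h at room temperature. Nitrite detected with Griess reagent at 546 nm against a blank. Inhibition (%) = (1 − A1/A0)×100, with A0 the control. Ascorbic acid as standard. Means of triplicates from three independent experiments.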

SW982 = experiment: Cytotoxicity against human SW982 cells assessed as growth inhibition after 72 hrs by MTT assay; format: functional, cell-based; conditions: SW982, 72 h
Procedure, shortened: (§1)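 Cells grown in DMEM with 10% FBS, seeded at 10,000 per well, and treated after 24 h with a concentration series ending at […]; pristimerin as positive control. After 72 h, MTT (5 mg/ml) added for 3 h. Formazan dissolved in DMSO, read at 570 nm. IC50 is the concentration giving 50% growth inhibition; mean ± S.D. of three tests in triplicate.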

MCF7 = experiment: Cytotoxicity against human MCF7 cells assessed as growth inhibition after 72 hrs by MTT assay; format: functional, cell-based; conditions: MCF7, 72 h; procedure, shortened: as §1
[2] = tested on: Radical scavenging activity; experiment: Antioxidant activity assessed as DPPH free radical scavenging activity after 15 mins by spectrophotometric analysis; format: functional
Procedure, shortened: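 Test samples at several concentrations mixed with stock DPPH (final concentration not stated), made up to 3 ml in methanol, incubated 15 min. Absorbance at 517 nm read against a sample-free blank. Ascorbic acid at various concentrations as standard. Values are means of triplicates from three independent experiments.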

HeLa = experiment: Cytotoxicity against human HeLa cells assessed as growth inhibition after 72 hrs by MTT assay; format: functional, cell-based; procedure, shortened: as §1
[3] = Antioxidant activity in rat erythrocytes assessed as inhibition of phenyl hydrazine-induced haemolysis after 1 hr; format: functional, cell-based; conditions: erythrocyte
Procedure, shortened: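 20% PCV erythrocyte suspension made from rat blood. Samples at various concentrations combined with 0.5 mM phenyl hydrazine and erythrocyte suspension in phosphate buffered saline (3 ml total). Incubated 37 °C for 1 h, centrifuged 1000 g for 10 min, supernatant absorbance at 540 nm. α-Tocopherol as positive control.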

Row | IC50 [1] [µg/mL] | IC50 [2] [µg/mL] | SMILES | IC50 (SW982) [µM] | IC50 (MCF7) [µM] | IC50 (HeLa) [µM] | IC50 [3] [µg/mL]
1 | 1.982 (≈ 5.77 µM) | 4.754 (≈ 13.8 µM) | COc1cc(OC)c(OC)cc1/C=C/C(=O)c1ccc([N+](=O)[O-])cc1 | > 150 | > 150 | > 150 | 2.337 (≈ 6.81 µM)
2 | 2.085 (≈ 5.69 µM) | 5.153 (≈ 14.1 µM) | COc1cc(OC)c(OC)cc1/C=C/C(=O)c1cccc(C(F)(F)F)c1 | > 150 | > 150 | > 150 | 2.302 (≈ 6.28 µM)
3 | 2.348 (≈ 6.84 µM) | 4.309 (≈ 12.6 µM) | COc1cc(OC)c(OC)cc1/C=C/C(=O)c1cccc([N+](=O)[O-])c1 | 101 | > 150 | 130 | 2.209 (≈ 6.43 µM)
4 | 2.32 (≈ 6.65 µM) | 5.073 (≈ 14.5 µM) | COc1cc(OC)c(OC)cc1/C=C/C(=O)c1cc(Cl)ccc1O | > 150 | > 150 | > 150 | 2.233 (≈ 6.4 µM)
5 | 2.181 (≈ 6.98 µM) | 4.325 (≈ 13.8 µM) | COc1cc(OC)c(OC)cc1/C=C/C(=O)c1ccc(C)cc1 | 81.1 | 33 | 42.2 | 2.236 (≈ 7.16 µM)
6 | 1.99 (≈ 5.27 µM) | 4.472 (≈ 11.8 µM) | COc1cc(OC)c(OC)cc1/C=C/C(=O)c1ccc(Cl)c([N+](=O)[O-])c1 | 20.6 | 16.4 | 16.5 | 2.151 (≈ 5.69 µM)
7 | 2.012 (≈ 6.74 µM) | 4.506 (≈ 15.1 µM) | COc1cc(OC)c(OC)cc1/C=C/C(=O)c1ccccc1 | > 150 | > 150 | > 150 | 2.225 (≈ 7.46 µM)
8 | 1.972 (≈ 5.41 µM) | 4.757 (≈ 13.1 µM) | COc1cc(OC)c(OC)cc1/C=C/C(=O)c1ccc(-n2ccnc2)cc1 | > 150 | > 150 | > 150 | 2.481 (≈ 6.81 µM)
9 | 2.078 (≈ 5.42 µM) | 4.269 (≈ 11.1 µM) | COc1cc(OC)c(OC)cc1/C=C/C(=O)c1ccc(N2CCOCC2)cc1 | > 150 | > 150 | > 150 | 2.121 (≈ 5.53 µM)
10 | 2.502 (≈ 7.96 µM) | 4.293 (≈ 13.7 µM) | COc1cc(OC)c(OC)cc1/C=C/C(=O)c1ccc(O)cc1 | 155 | 182 | – | 2.285 (≈ 7.27 µM)
11 | 1.963 (≈ 6.21 µM) | 4.71 (≈ 14.9 µM) | COc1cc(OC)c(OC)cc1/C=C/C(=O)c1ccc(F)cc1 | 32.5 | 30 | 28.6 | 2.216 (≈ 7.01 µM)
12 | 2.224 (≈ 5.9 µM) | 4.318 (≈ 11.4 µM) | COc1cc(OC)c(OC)cc1/C=C/C(=O)c1ccc(Br)cc1 | 38.2 | 18.3 | 31.7 | 2.3 (≈ 6.1 µM)
13 | 2.07 (≈ 6.3 µM) | 4.394 (≈ 13.4 µM) | COc1ccc(C(=O)/C=C/c2cc(OC)c(OC)cc2OC)cc1 | 60.5 | 33.9 | 37.6 | 2.178 (≈ 6.63 µM)
14 | 2.462 (≈ 7.15 µM) | 4.31 (≈ 12.5 µM) | COc1cc(C(=O)/C=C/c2cc(OC)c(OC)cc2OC)ccc1O | > 150 | 95.5 | > 150 | 2.163 (≈ 6.28 µM)
15 | 2.014 (≈ 6.05 µM) | 4.593 (≈ 13.8 µM) | COc1cc(OC)c(OC)cc1/C=C/C(=O)c1ccc(Cl)cc1 | 58.5 | 29.5 | 36.5 | 2.298 (≈ 6.91 µM)

The next lines start with the compound.

Row | SMILES | IC50 [1] [µg/mL] | IC50 [2] [µg/mL] | IC50 (SW982) [µM] | IC50 (MCF7) [µM] | IC50 (HeLa) [µM] | IC50 [3] [µg/mL]
16 | CC=Cc1cc(OC)c(OC)cc1OC [CIS-ASARONE] | – | – | > 150 | 129 | 126 | –
17 | COc1cc(OC)c(OC)cc1/C=C/C(=O)c1cc(OCc2ccccc2)cc(OCc2ccccc2)c1 | 2.092 (≈ 4.1 µM) | 5.002 (≈ 9.8 µM) | 69.9 | 23.3 | 26.9 | 2.167 (≈ 4.24 µM)
18 | O=C1O[C@H]([C@@H](O)CO)C(O)=C1O [ASCORBIC ACID] | 2.632 (≈ 14.9 µM) | 3.039 (≈ 17.3 µM) | – | – | – | –
19 | Cc1c(C)c2c(c(C)c1O)CC[C@@](C)(CCC[C@H](C)CCC[C@H](C)CCCC(C)C)O2 [ALPHA-TOCOPHEROL] | – | – | – | – | – | 3.658 (≈ 8.49 µM)
20 | COc1cc(OC)c(-c2cc(=O)c3cc(Cl)ccc3o2)cc1OC | 2.145 (≈ 6.19 µM) | 4.973 (≈ 14.3 µM) | > 150 | > 150 | > 150 | 2.125 (≈ 6.13 µM)
21 | COc1cc(OC)c(-c2cc(=O)c3cc(O)ccc3o2)cc1OC | 2.142 (≈ 6.52 µM) | 4.487 (≈ 13.7 µM) | > 150 | > 150 | > 150 | 2.141 (≈ 6.52 µM)
22 | COc1cc(OC)c(-c2cc(=O)c3ccc(O)cc3o2)cc1OC | 2.273 (≈ 6.92 µM) | 4.808 (≈ 14.6 µM) | > 150 | > 150 | > 150 | 2.147 (≈ 6.54 µM)
23 | COc1cc(OC)c(C(=O)/C=C/c2cc(OC)c(OC)cc2OC)c(OC)c1 | 1.977 (≈ 5.09 µM) | 5.023 (≈ 12.9 µM) | 96.5 | 51.4 | 108 | 2.134 (≈ 5.49 µM)
24 | COc1cc(OC)c(-c2oc3ccc(Cl)cc3c(=O)c2O)cc1OC | 2.106 (≈ 5.81 µM) | 4.68 (≈ 12.9 µM) | > 150 | > 150 | > 150 | 2.144 (≈ 5.91 µM)
25 | COc1cc(OC)c(OC)cc1/C=C/C(=O)c1cc(O)ccc1O | 2.444 (≈ 7.4 µM) | 2.653 (≈ 8.03 µM) | > 150 | > 150 | > 150 | 2.103 (≈ 6.37 µM)
26 | COc1cc(OC)c(OC)cc1/C=C/C(=O)c1cc(OC(C)=O)ccc1OC(C)=O | 2.37 (≈ 5.72 µM) | 4.65 (≈ 11.2 µM) | 78.5 | 63.7 | 57.9 | 2.327 (≈ 5.62 µM)
27 | COc1cc(OC)c(OC)cc1/C=C/C(=O)c1ccc(O)cc1O | 2.763 (≈ 8.36 µM) | 4.368 (≈ 13.2 µM) | 32.4 | 33.8 | 37.6 | 2.373 (≈ 7.18 µM)
28 | COC(=O)[C@]1(C)CC[C@]2(C)CC[C@]3(C)C4=CC=C5C(=CC(=O)C(O)=C5C)[C@]4(C)CC[C@@]3(C)[C@@H]2C1 [PRISTIMERIN] | – | – | 1.28 | 0.87 | 3.42 | –
29 | COc1cc(OC)c(C2CC(=O)c3cc(O)ccc3O2)cc1OC (centres undefined) | 2.434 (≈ 7.37 µM) | 4.566 (≈ 13.8 µM) | > 150 | > 150 | > 150 | 2.14 (≈ 6.48 µM)
30 | COc1cc(OC)c(-c2oc3ccc(O)cc3c(=O)c2O)cc1OC | 2.33 (≈ 6.77 µM) | 4.496 (≈ 13.1 µM) | > 150 | > 150 | > 150 | 2.154 (≈ 6.26 µM)

Reference: ChEMBL document CHEMBL2331230, “Synthesis, anticancer and antioxidant activities of 2,4,5-trimethoxy chalcones and analogues from asaronaldehyde: structure-activity relationship” (Eur J Med Chem, 2013)
